Reference: ChEMBL document CHEMBL4346684, “Synthesis and structure-bactericidal activity relationships of non-ketolides: 9-Oxime clarithromycin 11,12-cyclic carbonate featured with three-to eight-atom-length spacers at 3-OH” (Eur J Med Chem, 2019)
In brackets after ≈: the same amount, converted by molar mass.

Key:
Type in all cases: functional
[1] = tested on: Streptococcus pyogenes; assay: Antimicrobial activity against inducibly erythromycin resistant Streptococcus pyogenes 01-968 expressing i-ermA incubated in CAMHB medium for 20 to 24 hrs by two-fold microbroth dilution method
[2] = tested on: Haemophilus influenzae; assay: Ratio of MBC to MIC for azithromycin-susceptible Haemophilus influenzae ATCC 49247
[3] = tested on: Streptococcus pneumoniae; assay: Ratio of MBC to MIC for mef-encoded erythromycin resistant Streptococcus pneumoniae PU09
[4] = tested on: Streptococcus pyogenes; assay: Bactericidal activity against inducibly erythromycin resistant Streptococcus pyogenes 01-968 expressing i-ermA assessed as reduction in colony formation incubated in CAMHB medium for 20 to 24 hrs followed by 24 hrs subculturing in the medium without test compound
[5] = tested on: Streptococcus pneumoniae; assay: Bactericidal activity against erythromycin-susceptible Streptococcus pneumoniae ATCC 49619 assessed as reduction in colony formation incubated in CAMHB medium for 20 to 24 hrs followed by 24 hrs subculturing in the medium without test compound
[6] = tested on: Streptococcus pneumoniae; assay: Antimicrobial activity against mef-encoded erythromycin resistant Streptococcus pneumoniae PU09 incubated in CAMHB medium for 20 to 24 hrs by two-fold microbroth dilution method
[7] = tested on: Staphylococcus aureus; assay: Bactericidal activity against inducibly erythromycin-resistant and methicillin resistant Staphylococcus aureus PU32 expressing i-ermA assessed as reduction in colony formation incubated in CAMHB medium for 20 hrs followed by 24 hrs subculturing in the medium without test compound
[8] = tested on: Streptococcus pneumoniae; assay: Antimicrobial activity against erythromycin-susceptible Streptococcus pneumoniae ATCC 49619 incubated in CAMHB medium for 20 to 24 hrs by two-fold microbroth dilution method
[9] = tested on: Streptococcus pneumoniae; assay: Bactericidal activity against mef-encoded erythromycin resistant Streptococcus pneumoniae PU09 assessed as reduction in colony formation incubated in CAMHB medium for 20 to 24 hrs followed by 24 hrs subculturing in the medium without test compound
[10] = tested on: Staphylococcus aureus; assay: Antimicrobial activity against constitutively erythromycin resistant and methicillin resistant Staphylococcus aureus PU20 expressing c-ermC incubated in CAMHB medium for 20 hrs by two-fold microbroth dilution method; conditions: PU20, 20 h
Summary of the method: (§1)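 Purified fresh Staphylococcus isolate at about 5×10^5 CFU/ml final in CAMHB, 35 °C for 20 h. Each run included ATCC strains and reference antibiotics as QC, plus an antibiotic-free growth control.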

[11] = tested on: Haemophilus influenzae; assay: Antimicrobial activity against azithromycin-susceptible Haemophilus influenzae ATCC 49247 incubated in HTM broth medium for 20 to 24 hrs by two-fold microbroth dilution method
[12] = tested on: Haemophilus influenzae; assay: Bactericidal activity against azithromycin-susceptible Haemophilus influenzae ATCC 49247 assessed as reduction in colony formation incubated in HTM broth medium for 20 to 24 hrs followed by 24 hrs subculturing in the medium without test compound
[13] = tested on: Streptococcus pneumoniae; assay: Ratio of MBC to MIC for erythromycin-susceptible Streptococcus pneumoniae ATCC 49619
[14] = tested on: Streptococcus pyogenes; assay: Ratio of MBC to MIC for inducibly erythromycin resistant Streptococcus pyogenes 01-968 expressing i-ermA
[15] = tested on: Staphylococcus aureus; assay: Antimicrobial activity against inducibly erythromycin-resistant and methicillin resistant Staphylococcus aureus PU32 expressing i-ermA incubated in CAMHB medium for 20 hrs by two-fold microbroth dilution method; conditions: PU32, 20 h; summary of the method: as §1
[16] = tested on: Staphylococcus aureus; assay: Antimicrobial activity against erythromycin-susceptible Staphylococcus aureus ATCC 29213 incubated in CAMHB medium for 20 hrs by two-fold microbroth dilution method; conditions: ATCC 29213, 20 h
Summary of the method: (§2)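 Clinical isolates and ATCC strains, purified by plate activation and used fresh; inoculum about 5×10^5 CFU/ml final. Grown in CAMHB at 35 °C for 20 h.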

[17] = tested on: Staphylococcus epidermidis; assay: Antimicrobial activity against Staphylococcus epidermidis E1 incubated in CAMHB medium for 20 hrs by two-fold microbroth dilution method; conditions: E1, 20 h; summary of the method: as §2
[18] = tested on: Staphylococcus aureus; assay: Antimicrobial activity against constitutively erythromycin resistant Staphylococcus aureus PU20 expressing c-ermC incubated in CAMHB medium for 20 hrs by two-fold microbroth dilution method; conditions: PU20, 20 h
Summary of the method: (§3)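 Purified fresh Staphylococcus isolate at about 5×10^5 CFU/ml final in CAMHB, 35 °C for 20 h. […] Each run included ATCC strains and reference antibiotics as QC, plus an antibiotic-free growth control.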

[19] = tested on: Streptococcus pyogenes; assay: Antimicrobial activity against constitutively erythromycin resistant Streptococcus pyogenes A2 expressing c-erm incubated in CAMHB medium for 20 to 24 hrs by two-fold microbroth dilution method
Summary of the method: (§4)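 Purified fresh Streptococcus isolate at about 5×10^5 CFU/ml final in CAMHB with 5% horse serum, 35 °C for 20–24 h. […] Each run included ATCC strains and reference antibiotics as QC, plus an antibiotic-free growth control.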

[20] = tested on: Staphylococcus aureus; assay: Antimicrobial activity against inducibly erythromycin-resistant Staphylococcus aureus PU32 expressing i-ermA incubated in CAMHB medium for 20 hrs by two-fold microbroth dilution method; conditions: PU32, 20 h; summary of the method: as §3
[21] = tested on: Streptococcus pyogenes; assay: Antimicrobial activity against erythromycin-susceptible Streptococcus pyogenes A3 incubated in CAMHB medium for 20 to 24 hrs by two-fold microbroth dilution method
[22] = tested on: Streptococcus pneumoniae; assay: Antimicrobial activity against constitutively erythromycin resistant Streptococcus pneumoniae PU27 expressing c-erm incubated in CAMHB medium for 20 to 24 hrs by two-fold microbroth dilution method; summary of the method: as §4
[23] = tested on: Staphylococcus aureus; assay: Antimicrobial activity against inducibly erythromycin resistant Staphylococcus aureus PU64 expressing i-ermA incubated in CAMHB medium for 20 hrs by two-fold microbroth dilution method; conditions: PU64, 20 h; summary of the method: as §3

SMILES | Ratio [2] | MBC [5] [µg/mL] | MIC [6] [µg/mL] | MIC [8] [µg/mL] | MBC [9] [µg/mL] | MIC [11] [µg/mL] | MBC [12] [µg/mL] | Ratio [13] | MIC [16] [µg/mL] | MIC [17] [µg/mL] | MIC [18] [µg/mL] | MIC [19] [µg/mL] | MIC [20] [µg/mL] | MIC [21] [µg/mL] | MIC [22] [µg/mL] | MIC [23] [µg/mL] | further results
CC[C@H]1OC(=O)[C@H](C)[C@@H](OC(=O)CCNCCNc2cc3c(=O)c(C(=O)O)cn(C4CC4)c3cc2Cl)[C@H](C)[C@@H](O[C@@H]2O[C@H](C)C[C@H](N(C)C)[C@H]2O)[C@](C)(OC)C[C@@H](C)/C(=N\OC)[C@H](C)[C@H]2OC(=O)O[C@@]21C | 1 | 4 (≈ 3.92 µM) | 8 (≈ 7.84 µM) | 2 (≈ 1.96 µM) | 8 (≈ 7.84 µM) | 128 (≈ 125 µM) | 128 (≈ 125 µM) | 2 | – | – | – | – | – | – | – | – | MIC [1]: 16 µg/mL (≈ 15.7 µM); Ratio [3]: 1; MBC [4]: 32 µg/mL (≈ 31.4 µM); MBC [7]: > 256 µg/mL; MIC [10]: > 256 µg/mL; Ratio [14]: 2; MIC [15]: 256 µg/mL (≈ 251 µM)
C=CCO/N=C1\[C@H](C)C[C@@](C)(OC)[C@H](O[C@@H]2O[C@H](C)C[C@H](N(C)C)[C@H]2O)[C@@H](C)[C@H](OCC#Cc2cncc(C#N)c2)[C@@H](C)C(=O)O[C@H](CC)[C@@]2(C)OC(=O)O[C@@H]2[C@H]1C | – | – | 8 (≈ 9.86 µM) | 4 (≈ 4.93 µM) | – | – | – | – | 64 (≈ 78.9 µM) | 256 (≈ 316 µM) | 128 (≈ 158 µM) | 128 (≈ 158 µM) | 128 (≈ 158 µM) | 4 (≈ 4.93 µM) | 64 (≈ 78.9 µM) | 128 (≈ 158 µM) | –
C=CCO/N=C1\[C@H](C)C[C@@](C)(OC)[C@H](O[C@@H]2O[C@H](C)C[C@H](N(C)C)[C@H]2O)[C@@H](C)[C@H](OCC#Cc2ccnc(N)c2)[C@@H](C)C(=O)O[C@H](CC)[C@@]2(C)OC(=O)O[C@@H]2[C@H]1C | – | – | 8 (≈ 9.99 µM) | 4 (≈ 4.99 µM) | – | – | – | – | 64 (≈ 79.9 µM) | 256 (≈ 320 µM) | 256 (≈ 320 µM) | 128 (≈ 160 µM) | 256 (≈ 320 µM) | 4 (≈ 4.99 µM) | 64 (≈ 79.9 µM) | 256 (≈ 320 µM) | –
CC[C@H]1OC(=O)[C@H](C)[C@@H](OC(=O)CCNC/C=C/c2cccnc2)[C@H](C)[C@@H](O[C@@H]2O[C@H](C)C[C@H](N(C)C)[C@H]2O)[C@](C)(OC)C[C@@H](C)/C(=N\OC)[C@H](C)[C@H]2OC(=O)O[C@@]21C | 1 | 2 (≈ 2.4 µM) | 2 (≈ 2.4 µM) | 1 (≈ 1.2 µM) | 2 (≈ 2.4 µM) | 256 (≈ 307 µM) | 256 (≈ 307 µM) | 2 | – | – | – | – | – | – | – | – | MIC [1]: 8 µg/mL (≈ 9.6 µM); Ratio [3]: 1; MBC [4]: > 64 µg/mL; MBC [7]: > 256 µg/mL; MIC [10]: > 256 µg/mL; Ratio [14]: >8; MIC [15]: 128 µg/mL (≈ 154 µM)
C=CCO/N=C1\[C@H](C)C[C@@](C)(OC)[C@H](O[C@@H]2O[C@H](C)C[C@H](N(C)C)[C@H]2O)[C@@H](C)[C@H](OCC#Cc2cccc(N)n2)[C@@H](C)C(=O)O[C@H](CC)[C@@]2(C)OC(=O)O[C@@H]2[C@H]1C | – | – | 4 (≈ 4.99 µM) | 4 (≈ 4.99 µM) | – | – | – | – | 64 (≈ 79.9 µM) | 256 (≈ 320 µM) | 256 (≈ 320 µM) | 64 (≈ 79.9 µM) | 256 (≈ 320 µM) | 4 (≈ 4.99 µM) | 64 (≈ 79.9 µM) | 128 (≈ 160 µM) | –
CC[C@H]1OC(=O)[C@H](C)[C@@H](OC(=O)NCCCc2cncc(N)c2)[C@H](C)[C@@H](O[C@@H]2O[C@H](C)C[C@H](N(C)C)[C@H]2O)[C@](C)(OC)C[C@@H](C)/C(=N\OC)[C@H](C)[C@H]2OC(=O)O[C@@]21C | 1 | 0.5 (≈ 0.608 µM) | 4 (≈ 4.87 µM) | 0.25 (≈ 0.304 µM) | 8 (≈ 9.73 µM) | 256 (≈ 311 µM) | 256 (≈ 311 µM) | 2 | – | – | – | – | – | – | – | – | –
C=CCO/N=C1\[C@H](C)C[C@@](C)(OC)[C@H](O[C@@H]2O[C@H](C)C[C@H](N(C)C)[C@H]2O)[C@@H](C)[C@H](OCC#Cc2cncnc2)[C@@H](C)C(=O)O[C@H](CC)[C@@]2(C)OC(=O)O[C@@H]2[C@H]1C | – | – | 4 (≈ 5.08 µM) | 4 (≈ 5.08 µM) | – | – | – | – | 64 (≈ 81.3 µM) | 256 (≈ 325 µM) | 256 (≈ 325 µM) | 64 (≈ 81.3 µM) | 128 (≈ 163 µM) | 4 (≈ 5.08 µM) | 64 (≈ 81.3 µM) | 256 (≈ 325 µM) | –
